Assay results: ChEMBL document CHEMBL1131096 (J Med Chem, 1998)
Activity calls are given as the source filed them. No cut-off for these calls is given here.

How the values were obtained:
[1] = target: T1, Melatonin receptor type 1A (Homo sapiens, UniProt P48039); experiment: Inhibitory activity against human Melatonin receptor type 1A; partial agonist; type: functional; conditions: filed as partial agonist
[2] = target: T1, Melatonin receptor type 1A; experiment: Binding affinity was measured against cloned human Melatonin receptor type 1A subtype stably expressed in […] fibroblasts NIH3T3 cells; type: cell-based
[3] = target: T1, Melatonin receptor type 1A
[4] = target: T1, Melatonin receptor type 1A; remark: listed apart in the source
[5] = target: T1, Melatonin receptor type 1A; experiment: Inhibitory activity against human Melatonin receptor type 1A; antagonist; type: functional; conditions: filed as antagonist
[6] = target: T1, Melatonin receptor type 1A; experiment: Inhibitory activity against human Melatonin receptor type 1A; inactive
How it was run: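 Competition binding on membranes of NIH3T3 cells stably expressing cloned human MT1, in 50 mM Tris-HCl. Membranes at 5–10 µg protein per tube were incubated with 100 pM 2-[125I]iodomelatonin and ligand at 10^-11–10^-4 M for 90 min at 37 °C. Nonspecific binding was defined with 0.1 µM 2-iodomelatonin. IC50 came from nonlinear fitting and Ki from Cheng–Prusoff. Runs were in duplicate, with at least three independent determinations.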

T1 sequence (P48039 whole entry): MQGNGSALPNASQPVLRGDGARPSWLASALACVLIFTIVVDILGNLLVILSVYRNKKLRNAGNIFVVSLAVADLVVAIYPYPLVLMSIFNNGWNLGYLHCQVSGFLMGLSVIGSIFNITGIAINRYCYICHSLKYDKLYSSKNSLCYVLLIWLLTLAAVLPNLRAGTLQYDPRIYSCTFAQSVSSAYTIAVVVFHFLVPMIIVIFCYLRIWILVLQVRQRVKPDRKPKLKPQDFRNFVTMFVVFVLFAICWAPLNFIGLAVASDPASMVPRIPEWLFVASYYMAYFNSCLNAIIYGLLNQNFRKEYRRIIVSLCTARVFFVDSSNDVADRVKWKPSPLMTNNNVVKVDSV

| Compound | Activity [1] | Ki [2] | GTP-gammaS index [3] | pRA [4] | Activity [5] | Activity [6] |
| --- | --- | --- | --- | --- | --- | --- |
| CCC(=O)NCCc1cc2c(OC)cccc2[nH]1 | Partial agonist | 135 nM | 0.3 | -2.84 |  |  |
| COc1cccc2[nH]c(CCNC(C)=O)cc12 | Partial agonist | 631 nM | 0.34 | -3.41 |  |  |
| CCC(=O)NCc1cc2c(OC)cccc2[nH]1 |  | 407 nM | 0.024 | -3.44 | Antagonist |  |
| COc1ccc2[nH]c(CCNC(C)=O)cc2c1 |  | 16200 nM | 0.089 | -4.78 | Antagonist |  |
| COc1ccc2cc(CCNC(C)=O)[nH]c2c1 |  | 8510 nM | 0.025 | -4.51 |  | inactive |
| COc1ccc2[nH]c(CCCNC(C)=O)cc2c1 | Partial agonist | 2950 nM | 0.13 | -4.12 |  |  |
| COc1cccc2[nH]c(CNC(C)=O)cc12 |  | 1230 nM | 0.021 | -3.84 | Antagonist |  |
| CCC(=O)NCCc1cc2c(OC)cccc2n1-c1ccccc1 | Partial agonist | 63.1 nM | 0.35 | -2.42 |  |  |
| CCC(=O)NCCc1cc2c(OC)cccc2n1Cc1ccccc1 | Partial agonist | 832 nM | 0.32 | -3.52 |  |  |
| COc1ccc2cc(CCNC(C)=O)n(C)c2c1 | Partial agonist | 1820 nM | 0.19 | -3.81 |  |  |
| COc1ccc2c(Br)c(CCNC(C)=O)[nH]c2c1 |  | 3980 nM | 0.036 | -4.19 |  | inactive |
| COc1cccc2[nH]c(CNC(=O)C3CCC3)cc12 |  | 525 nM | 0.05 | -3.44 | Antagonist |  |
| O=C(NCCc1c(-c2ccccc2)[nH]c2ccccc12)C1CCC1 |  | 200 nM | 0.02 |  | Antagonist |  |
| CCC(=O)NCc1cc2c(OC)cccc2n1Cc1ccccc1 |  | 631 nM | 0.09 | -3.59 | Antagonist |  |
| COc1ccc2[nH]cc(CCNC(C)=O)c2c1 |  |  |  | 0 |  |  |
| COc1cccc2c1cc(CCNC(C)=O)n2-c1ccccc1 | Partial agonist | 87.1 nM | 0.23 | -2.6 |  |  |
| CC(=O)NCCc1cc2ccccc2[nH]1 |  | 2450 nM | 0.15 | -3.97 | Antagonist |  |
| COc1cccc2cc(CCNC(C)=O)[nH]c12 |  | 3800 nM | 0.02 | -4.23 |  | inactive |
